Measured values reported in ChEMBL document CHEMBL1122046, “Quaternary heterocyclylamino beta-lactams: a generic alternative to the classical acylamino side chain” (1982).
≈ marks a conversion by molar mass, not a printed value.

tested on: Escherichia coli; test: MIC against aerobic organism Escherichia coli strain 2891; assay type: functional; settings: Escherichia coli; read-out: MIC
Procedure, shortened: (§1)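 Agar-dilution MIC in µg/mL against aerobic bacterial strains on tryptocase soy agar, with inoculum applied as spots. Most series used 10^5 cfu per spot, and a later series used 10^4 cfu per spot. In some tables, footnoted strains were instead tested on Mueller-Hinton or nutrient agar. β-Lactamase-producing strains are flagged.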

| MIC | Structure (SMILES) |
| --- | --- |
| 128 µg/mL | Cc1nnc(SCC2=C(C(=O)[O-])N3C(=O)[C@@H](Nc4cc[n+](COCC(Cl)(Cl)Cl)cc4C(=O)[O-])[C@H]3SC2)s1.[Na+] |
| 1 µg/mL (≈ 1.94 µM) | CC(=O)OCC1=C(C(=O)[O-])N2C(=O)[C@@H](Nc3cc[n+](COCc4ccc([N+](=O)[O-])cc4)cc3)[C@H]2SC1 |
| 0.25 µg/mL (≈ 0.48 µM) | Cn1nnnc1SCC1=C(C(=O)[O-])N2C(=O)[C@@H](Nc3cc[n+](Cc4ccc(C#N)cc4)cc3)[C@H]2SC1 |

tested on: Klebsiella aerogenes; test: Minimum inhibitory concentration against aerobic organism Enterobacter aerogenes strain 2828; assay type: functional; settings: not given; procedure, shortened: as §1

| MIC | Structure (SMILES) |
| --- | --- |
| > 128 µg/mL | Cc1nnc(SCC2=C(C(=O)[O-])N3C(=O)[C@@H](Nc4cc[n+](COCC(Cl)(Cl)Cl)cc4C(=O)[O-])[C@H]3SC2)s1.[Na+] |
| > 128 µg/mL | CC(=O)OCC1=C(C(=O)[O-])N2C(=O)[C@@H](Nc3cc[n+](COCc4ccc([N+](=O)[O-])cc4)cc3)[C@H]2SC1 |

tested on: Klebsiella aerogenes; test: Minimum inhibitory concentration against aerobic organism Enterobacter aerogenes strain 2906; assay type: functional; settings: Klebsiella aerogenes; read-out: MIC; procedure, shortened: as §1

| MIC | Structure (SMILES) |
| --- | --- |
| 8 µg/mL (≈ 15.4 µM) | Cn1nnnc1SCC1=C(C(=O)[O-])N2C(=O)[C@@H](Nc3cc[n+](Cc4ccc(C#N)cc4)cc3)[C@H]2SC1 |

tested on: Enterobacter cloacae; test: Minimum inhibitory concentration against aerobic organism Enterobacter cloacae strain 2646; assay type: functional; settings: Enterobacter cloacae; read-out: MIC; procedure, shortened: as §1

| MIC | Structure (SMILES) |
| --- | --- |
| > 128 µg/mL | Cc1nnc(SCC2=C(C(=O)[O-])N3C(=O)[C@@H](Nc4cc[n+](COCC(Cl)(Cl)Cl)cc4C(=O)[O-])[C@H]3SC2)s1.[Na+] |
| 64 µg/mL (≈ 124 µM) | CC(=O)OCC1=C(C(=O)[O-])N2C(=O)[C@@H](Nc3cc[n+](COCc4ccc([N+](=O)[O-])cc4)cc3)[C@H]2SC1 |
| 8 µg/mL (≈ 15.4 µM) | Cn1nnnc1SCC1=C(C(=O)[O-])N2C(=O)[C@@H](Nc3cc[n+](Cc4ccc(C#N)cc4)cc3)[C@H]2SC1 |

tested on: Klebsiella pneumoniae; test: Minimum inhibitory concentration against aerobic organism Klebsiella pneumoniae strain 2882; assay type: functional; settings: Klebsiella pneumoniae; read-out: MIC; procedure, shortened: as §1

| MIC | Structure (SMILES) |
| --- | --- |
| 1 µg/mL (≈ 1.92 µM) | Cn1nnnc1SCC1=C(C(=O)[O-])N2C(=O)[C@@H](Nc3cc[n+](Cc4ccc(C#N)cc4)cc3)[C@H]2SC1 |

tested on: Klebsiella pneumoniae; test: Minimum inhibitory concentration against aerobic organism Klebsiella pneumoniae strain 4005; assay type: functional; settings: not given; procedure, shortened: as §1

| MIC | Structure (SMILES) |
| --- | --- |
| > 128 µg/mL | Cc1nnc(SCC2=C(C(=O)[O-])N3C(=O)[C@@H](Nc4cc[n+](COCC(Cl)(Cl)Cl)cc4C(=O)[O-])[C@H]3SC2)s1.[Na+] |
| 128 µg/mL (≈ 249 µM) | CC(=O)OCC1=C(C(=O)[O-])N2C(=O)[C@@H](Nc3cc[n+](COCc4ccc([N+](=O)[O-])cc4)cc3)[C@H]2SC1 |

tested on: Morganella morganii; test: Minimum inhibitory concentration against aerobic organism Morganella morganii strain 2833; assay type: functional; settings: Morganella morganii; read-out: MIC; procedure, shortened: as §1

| MIC | Structure (SMILES) |
| --- | --- |
| > 128 µg/mL | Cc1nnc(SCC2=C(C(=O)[O-])N3C(=O)[C@@H](Nc4cc[n+](COCC(Cl)(Cl)Cl)cc4C(=O)[O-])[C@H]3SC2)s1.[Na+] |
| > 128 µg/mL | CC(=O)OCC1=C(C(=O)[O-])N2C(=O)[C@@H](Nc3cc[n+](COCc4ccc([N+](=O)[O-])cc4)cc3)[C@H]2SC1 |
| 128 µg/mL (≈ 246 µM) | Cn1nnnc1SCC1=C(C(=O)[O-])N2C(=O)[C@@H](Nc3cc[n+](Cc4ccc(C#N)cc4)cc3)[C@H]2SC1 |

tested on: Pseudomonas aeruginosa; test: Minimum inhibitory concentration against aerobic organism Pseudomonas aeruginosa strain 2835; assay type: functional; settings: not given; procedure, shortened: as §1

| MIC | Structure (SMILES) |
| --- | --- |
| > 128 µg/mL | Cc1nnc(SCC2=C(C(=O)[O-])N3C(=O)[C@@H](Nc4cc[n+](COCC(Cl)(Cl)Cl)cc4C(=O)[O-])[C@H]3SC2)s1.[Na+] |
| > 128 µg/mL | CC(=O)OCC1=C(C(=O)[O-])N2C(=O)[C@@H](Nc3cc[n+](COCc4ccc([N+](=O)[O-])cc4)cc3)[C@H]2SC1 |
| > 128 µg/mL | Cn1nnnc1SCC1=C(C(=O)[O-])N2C(=O)[C@@H](Nc3cc[n+](Cc4ccc(C#N)cc4)cc3)[C@H]2SC1 |

tested on: Proteus mirabilis; test: Minimum inhibitory concentration against aerobic organism Proteus mirabilis strain 2830; assay type: functional; settings: Proteus mirabilis; read-out: MIC; procedure, shortened: as §1

| MIC | Structure (SMILES) |
| --- | --- |
| > 128 µg/mL | Cc1nnc(SCC2=C(C(=O)[O-])N3C(=O)[C@@H](Nc4cc[n+](COCC(Cl)(Cl)Cl)cc4C(=O)[O-])[C@H]3SC2)s1.[Na+] |
| > 128 µg/mL | CC(=O)OCC1=C(C(=O)[O-])N2C(=O)[C@@H](Nc3cc[n+](COCc4ccc([N+](=O)[O-])cc4)cc3)[C@H]2SC1 |
| 128 µg/mL (≈ 246 µM) | Cn1nnnc1SCC1=C(C(=O)[O-])N2C(=O)[C@@H](Nc3cc[n+](Cc4ccc(C#N)cc4)cc3)[C@H]2SC1 |

tested on: Proteus vulgaris; test: Minimum inhibitory concentration against aerobic organism Proteus vulgaris strain 2829; assay type: functional; settings: Proteus vulgaris; read-out: MIC; procedure, shortened: as §1

| MIC | Structure (SMILES) |
| --- | --- |
| 16 µg/mL | Cc1nnc(SCC2=C(C(=O)[O-])N3C(=O)[C@@H](Nc4cc[n+](COCC(Cl)(Cl)Cl)cc4C(=O)[O-])[C@H]3SC2)s1.[Na+] |
| 1 µg/mL (≈ 1.94 µM) | CC(=O)OCC1=C(C(=O)[O-])N2C(=O)[C@@H](Nc3cc[n+](COCc4ccc([N+](=O)[O-])cc4)cc3)[C@H]2SC1 |
| 16 µg/mL (≈ 30.7 µM) | Cn1nnnc1SCC1=C(C(=O)[O-])N2C(=O)[C@@H](Nc3cc[n+](Cc4ccc(C#N)cc4)cc3)[C@H]2SC1 |

tested on: not listed separately; test: Minimum inhibitory concentration against aerobic organism Salmonella schottmuelleri strain 2837; assay type: functional; settings: Salmonella; read-out: MIC; procedure, shortened: as §1

| MIC | Structure (SMILES) |
| --- | --- |
| 0.125 µg/mL (≈ 0.24 µM) | Cn1nnnc1SCC1=C(C(=O)[O-])N2C(=O)[C@@H](Nc3cc[n+](Cc4ccc(C#N)cc4)cc3)[C@H]2SC1 |

tested on: Serratia marcescens; test: Minimum inhibitory concentration against aerobic organism Serratia marcescens strain 2852; assay type: functional; settings: Serratia marcescens; read-out: MIC; procedure, shortened: as §1

| MIC | Structure (SMILES) |
| --- | --- |
| 128 µg/mL (≈ 246 µM) | Cn1nnnc1SCC1=C(C(=O)[O-])N2C(=O)[C@@H](Nc3cc[n+](Cc4ccc(C#N)cc4)cc3)[C@H]2SC1 |

tested on: Salmonella; test: Minimum inhibitory concentration against aerobic organism Salmonella strain 3860; assay type: functional; settings: not given; procedure, shortened: as §1

| MIC | Structure (SMILES) |
| --- | --- |
| > 128 µg/mL | Cc1nnc(SCC2=C(C(=O)[O-])N3C(=O)[C@@H](Nc4cc[n+](COCC(Cl)(Cl)Cl)cc4C(=O)[O-])[C@H]3SC2)s1.[Na+] |
| 128 µg/mL (≈ 249 µM) | CC(=O)OCC1=C(C(=O)[O-])N2C(=O)[C@@H](Nc3cc[n+](COCc4ccc([N+](=O)[O-])cc4)cc3)[C@H]2SC1 |

tested on: Streptococcus pyogenes; test: Minimum inhibitory concentration against aerobic organism Streptococcus pyogenes strain 3124; assay type: functional; settings: Streptococcus pyogenes; read-out: MIC; procedure, shortened: as §1

| MIC | Structure (SMILES) |
| --- | --- |
| 0.125 µg/mL (≈ 0.24 µM) | Cn1nnnc1SCC1=C(C(=O)[O-])N2C(=O)[C@@H](Nc3cc[n+](Cc4ccc(C#N)cc4)cc3)[C@H]2SC1 |

tested on: Staphylococcus aureus; test: Minimum inhibitory concentration against aerobic organism Staphylococcus aureus strain 2865; assay type: functional; settings: not given; procedure, shortened: as §1

| MIC | Structure (SMILES) |
| --- | --- |
| 64 µg/mL | Cc1nnc(SCC2=C(C(=O)[O-])N3C(=O)[C@@H](Nc4cc[n+](COCC(Cl)(Cl)Cl)cc4C(=O)[O-])[C@H]3SC2)s1.[Na+] |
| 2 µg/mL (≈ 3.89 µM) | CC(=O)OCC1=C(C(=O)[O-])N2C(=O)[C@@H](Nc3cc[n+](COCc4ccc([N+](=O)[O-])cc4)cc3)[C@H]2SC1 |

tested on: Staphylococcus aureus; test: Minimum inhibitory concentration against aerobic organism Staphylococcus aureus strain 2868; assay type: functional; settings: Staphylococcus aureus; read-out: MIC; procedure, shortened: as §1

| MIC | Structure (SMILES) |
| --- | --- |
| > 128 µg/mL | Cc1nnc(SCC2=C(C(=O)[O-])N3C(=O)[C@@H](Nc4cc[n+](COCC(Cl)(Cl)Cl)cc4C(=O)[O-])[C@H]3SC2)s1.[Na+] |
| 8 µg/mL (≈ 15.5 µM) | CC(=O)OCC1=C(C(=O)[O-])N2C(=O)[C@@H](Nc3cc[n+](COCc4ccc([N+](=O)[O-])cc4)cc3)[C@H]2SC1 |
| 32 µg/mL (≈ 61.5 µM) | Cn1nnnc1SCC1=C(C(=O)[O-])N2C(=O)[C@@H](Nc3cc[n+](Cc4ccc(C#N)cc4)cc3)[C@H]2SC1 |

tested on: Enterococcus faecalis; test: Minimum inhibitory concentration against aerobic organism Streptococcus faecalis strain 2864; assay type: functional; settings: not given; procedure, shortened: as §1

| MIC | Structure (SMILES) |
| --- | --- |
| > 128 µg/mL | Cc1nnc(SCC2=C(C(=O)[O-])N3C(=O)[C@@H](Nc4cc[n+](COCC(Cl)(Cl)Cl)cc4C(=O)[O-])[C@H]3SC2)s1.[Na+] |
| > 128 µg/mL | CC(=O)OCC1=C(C(=O)[O-])N2C(=O)[C@@H](Nc3cc[n+](COCc4ccc([N+](=O)[O-])cc4)cc3)[C@H]2SC1 |
| > 128 µg/mL | Cn1nnnc1SCC1=C(C(=O)[O-])N2C(=O)[C@@H](Nc3cc[n+](Cc4ccc(C#N)cc4)cc3)[C@H]2SC1 |

tested on: Shigella; test: Minimum inhibitory concentration against aerobic organism Shigella species strain 2880; assay type: functional; settings: Shigella; read-out: MIC; procedure, shortened: as §1

| MIC | Structure (SMILES) |
| --- | --- |
| < 0.06 µg/mL | Cn1nnnc1SCC1=C(C(=O)[O-])N2C(=O)[C@@H](Nc3cc[n+](Cc4ccc(C#N)cc4)cc3)[C@H]2SC1 |
